This is an account of results in ChEMBL document CHEMBL1149143, “Synthesis, antimalarial activity, and molecular modeling of new pyrrolo[1,2-a]quinoxalines, bispyrrolo[1,2-a]quinoxalines, bispyrido[3,2-e]pyrrolo[1,2-a]pyrazines, and bispyrrolo[1,2-a]thieno[3,2-e]pyrazines” (J Med Chem, 2004).

The subject of data set [1] is Plasmodium falciparum. As to the kind of experiment: In vitro antimalarial activity against Plasmodium falciparum K1. The format is functional, organism-based. In a few lines: (§1)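 P. falciparum kept on human erythrocytes; CQ-sensitive Thai and CQ-resistant FcB1 and K1 strains. Drugs diluted serially in culture medium, added to asynchronous cultures (1% parasitemia, 1% hematocrit) for 24 h at 37 °C, then 0.5 μCi [³H]hypoxanthine per well for 24 h more. Uptake compared with drug-free controls; IC50 from concentration–response curve, mean ± SD of independent experiments. DMSO ≤0.1%.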

The subject of data set [2] is Plasmodium falciparum. As to the kind of experiment: Resistance index as IC50 for Plasmodium falciparum K1 and Thai strains. It counts as functional.
Data set [3] has as its system L6. As to the kind of experiment: Selectivity IC50 index against Plasmodium falciparum K1 compared to L6 cells. The format is functional.
Data set [4] has as its system L6. In words: In vitro cytotoxicity against mammalian L6 cells was determined. It counts as functional, cell-based. The conditions noted are these: Rattus norvegicus. Put shortly: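 L6 cells, 10⁴ per well, exposed to a range of inhibitor concentrations for up to 5 days. Proliferation read by XTT colorimetric assay; inhibition relative to DMSO-treated controls; IC50 reported.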

Data set [5] deals with Plasmodium falciparum. As to the kind of experiment: In vitro antimalarial activity against Thai strain of Plasmodium falciparum. It counts as functional, organism-based. Put shortly: as §1
Data set [6] is described as follows: Lipophilicity at pH 5. It counts as physicochemical. As to conditions: buffer, read-out: Log D5.0. Put shortly: (§2)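 Octanol/buffer shake partition: phosphate buffer pH 7.4 or acetate buffer pH 5.0, phases mutually presaturated; compound at 50–250 μg/mL in buffer. Aqueous phase shaken with octanol 30 min, centrifuged 3000 rpm 10 min. Aqueous peak areas before and after partitioning by reversed-phase C8 HPLC (acetonitrile–acetate pH 4, 80:20; 60 °C; UV 254 nm).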

Data set [7] relates to Plasmodium falciparum. In words: Resistance index as ratio of IC50 for Plasmodium falciparum FcB1 and Thai strains. It counts as functional.
Data set [8] in a line: Lipophilicity at pH 7.4. As to conditions: buffer, read-out: Log D7.4. It counts as physicochemical. Put shortly:
as §2

Data set [9] is described as follows: Food vacuolar accumulation ratio was determined. The format is functional. Put shortly: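 Calculated, not measured: VAR from the compound's pKa values, assuming vacuolar pH 5.0 and external pH 7.4.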
For data set [10], the system named is Plasmodium falciparum. In words: In vitro antimalarial activity against Plasmodium falciparum FcB1. The format is functional, organism-based. In a few lines:
as §1

A value given as a limit tells only on which side of the number the result lay.

By IC50 is commonly meant the concentration that gives 50% inhibition. A high value points to a need for much substance. Take `Clc1ccc2nc(NCCCN3CCN(CCCNc4nc5ccc(Cl)cc5n5cccc45)CC3)c3cccn3c2c1`: the half-maximal inhibitory concentration (IC50) with Plasmodium falciparum [1] worked out at 480 nM; in the data set with L6 [4], 4010 nM; in the data set on Plasmodium falciparum [5], 280 nM; in the data set with Plasmodium falciparum [10], 640 nM. In addition, the Ratio in the data set on Plasmodium falciparum [2] was found to be 1.7; in the data set on L6 [3], 8.2; in the data set on Plasmodium falciparum [7] it was 2.3; in [9], 2100. The values for the logD in [6] and in data set [8] were 3.43 and 4.92, respectively.

On to `COc1ccc2c(c1)nc(NCCCN(C)CCCNc1nc3cc(OC)ccc3n3cccc13)c1cccn12`, for which the IC50 turned out to be 50 nM in the data set on Plasmodium falciparum [1], 5740 nM in the data set on L6 [4], 50 nM in the data set on Plasmodium falciparum [5] and 110 nM in the data set on Plasmodium falciparum [10]. Moreover, the Ratio in the data set with Plasmodium falciparum [2] amounted to 1; in the data set on L6 [3], 106.3; in the data set on Plasmodium falciparum [7] it was 2.2; in data set [9], 105000. The logD in [6] was 0.93; in data set [8], 3.55.

Turning to `COc1ccc2c(c1)nc(NCCCN1CCN(CCCNc3nc4cc(OC)ccc4n4c(Cl)ccc34)CC1)c1ccc(Cl)n12`, the IC50 in the data set with Plasmodium falciparum [1] was determined as 330 nM; in the data set on L6 [4], 3070 nM; with Plasmodium falciparum [5] it was 250 nM; in the data set on Plasmodium falciparum [10], 720 nM. For the same molecule, the Ratio with Plasmodium falciparum [2] amounted to 1.32; with L6 [3] it was 9.3; with Plasmodium falciparum [7], 2.9; in data set [9] it was 900. Also, the logD in data set [6] was found to be 4.17; in [8], 5.74.

As for `CCN(CC)CCCC(C)Nc1nc2ccc(Cl)cc2n2cccc12` (stereo not given), the IC50 with Plasmodium falciparum [1] was 3060 nM; in the data set on L6 [4], 17300 nM; in the data set with Plasmodium falciparum [5], 1940 nM; with Plasmodium falciparum [10], 4790 nM. Moreover, the Ratio with Plasmodium falciparum [2] is listed as 1.6; with L6 [3], 5.6; in the data set with Plasmodium falciparum [7], 2.5.

On to `CCN(CC)CCCC(C)Nc1nc2ccccc2n2cccc12` (stereo not given), for which the IC50 was 4340 nM in the data set on Plasmodium falciparum [1], greater than 20000 nM in the data set with L6 [4], 2950 nM in the data set on Plasmodium falciparum [5] and 4970 nM with Plasmodium falciparum [10]. In addition, the Ratio in the data set on Plasmodium falciparum [2] was 1.5; in the data set on L6 [3], greater than 4.6; in the data set with Plasmodium falciparum [7] it was 1.7.

With `COc1ccc2c(c1)nc(NCCCNCCCNc1nc3cc(OC)ccc3n3cccc13)c1cccn12`, the concentration for half-maximal inhibition (IC50) in the data set with Plasmodium falciparum [1] was 110 nM; with L6 [4], 2980 nM; in the data set with Plasmodium falciparum [5] it was 40 nM; in the data set on Plasmodium falciparum [10], 190 nM. Besides, the Ratio in the data set with Plasmodium falciparum [2] turned out to be 2.7; in the data set with L6 [3] it was 26.6; in the data set on Plasmodium falciparum [7], 4.7; in [9], 104000. For the same molecule, the values for the logD in data set [6] and in data set [8] were 0.8 and 2.76, respectively.

For `COc1ccc2nc(NCCCN3CCN(CCCNc4nc5ccc(OC)nc5n5cccc45)CC3)c3cccn3c2n1`, the logD in data set [6] came to 3.97; in data set [8], 4.73. The Ratio in [9] was 33000. In the data set with Plasmodium falciparum [10], this molecule came in with an IC50 of 600 nM.

With `COc1ccc2nc(NCCCN3CCN(CCCNc4nc5ccc(OC)cc5n5cccc45)CC3)c3cccn3c2c1`, the IC50 in the data set on Plasmodium falciparum [1] came out at 80 nM; in the data set on L6 [4], 4060 nM; with Plasmodium falciparum [5], 40 nM; with Plasmodium falciparum [10], 130 nM. Moreover, the Ratio stood at 2 in the data set on Plasmodium falciparum [2], 52.7 in the data set with L6 [3], 3.2 with Plasmodium falciparum [7] and 72500 in data set [9]. The logD was 1.88 in data set [6] and 4.67 in [8].

Turning to `COc1ccc2nc(NCCCN(C)CCCNc3nc4ccc(OC)cc4n4cccc34)c3cccn3c2c1`, the IC50 in the data set on Plasmodium falciparum [1] stood at 200 nM; in the data set with L6 [4] it was 3790 nM; in the data set with Plasmodium falciparum [5], 120 nM; in the data set with Plasmodium falciparum [10] it was 320 nM. Also, the Ratio in the data set with Plasmodium falciparum [2] was found to be 1.7; in the data set with L6 [3], 19.2; with Plasmodium falciparum [7], 2.7; in [9], 42100. For the same molecule, the logD in data set [6] stood at 0.41; in data set [8] it was 3.41.

In the case of `COc1ccc2c(c1)nc(NCCCN1CCN(CCCNc3nc4cc(OC)ccc4n4cccc34)CC1)c1cccn12`, the half-maximal inhibitory concentration (IC50) turned out to be 80 nM in the data set on Plasmodium falciparum [1], 1320 nM in the data set on L6 [4], 30 nM in the data set with Plasmodium falciparum [5] and 130 nM with Plasmodium falciparum [10]. Also, the Ratio in the data set on Plasmodium falciparum [2] came out at 2.7; in the data set with L6 [3] it was 17.4; in the data set on Plasmodium falciparum [7], 4.3; in data set [9], 187000. The logD was 2.15 in [6] and 3.72 in [8].

With `Clc1ccc2nc(NCCCNCCCNc3nc4ccc(Cl)cc4n4cccc34)c3cccn3c2c1`, the concentration for half-maximal inhibition (IC50) in the data set on Plasmodium falciparum [1] came out at 790 nM; in the data set with L6 [4], 4810 nM; in the data set with Plasmodium falciparum [5], 470 nM; in the data set on Plasmodium falciparum [10] it was 1140 nM. Further, the Ratio with Plasmodium falciparum [2] was determined as 1.7; in the data set on L6 [3], 6.1; with Plasmodium falciparum [7] it was 2.4; in data set [9], 1600. Further, the logD in data set [6] was 3.16; in [8], 5.06.

`c1cc2c(NCCCN3CCN(CCCNc4nc5ccsc5n5cccc45)CC3)nc3ccsc3n2c1`: in the data set on Plasmodium falciparum [10], the half-inhibitory concentration (IC50) worked out at 930 nM.

With `COc1ccc2nc(NCCCNCCCNc3nc4ccc(OC)cc4n4cccc34)c3cccn3c2c1`, the concentration for half-maximal inhibition (IC50) in the data set with Plasmodium falciparum [1] was found to be 330 nM; in the data set on L6 [4], 3620 nM; in the data set with Plasmodium falciparum [5], 140 nM; with Plasmodium falciparum [10], 300 nM. In addition, the Ratio with Plasmodium falciparum [2] came to 2.4; in the data set on L6 [3], 11; in the data set with Plasmodium falciparum [7] it was 2.1; in data set [9] it was 41700. Also, the values for the logD in [6] and in [8] were 0.93 and 2.58, respectively.

`c1ccc2c(c1)nc(NCCCN1CCN(CCCNc3nc4ccccc4n4cccc34)CC1)c1cccn12`: the IC50 with Plasmodium falciparum [1] was determined as 370 nM; in the data set on L6 [4] it was 5040 nM; in the data set with Plasmodium falciparum [5], 80 nM; in the data set with Plasmodium falciparum [10], 290 nM. Besides, the Ratio came out at 4.6 in the data set on Plasmodium falciparum [2], 13.6 in the data set with L6 [3], 3.6 in the data set with Plasmodium falciparum [7] and 409000 in data set [9]. For the same molecule, the logD amounted to 1.31 in data set [6] and 2.52 in data set [8].

With `CN(CCCNc1nc2ccc(Cl)cc2n2cccc12)CCCNc1nc2ccc(Cl)cc2n2cccc12`, the IC50 in the data set on Plasmodium falciparum [1] came to 700 nM; with L6 [4], 4950 nM; in the data set with Plasmodium falciparum [5] it was 400 nM; with Plasmodium falciparum [10], 1010 nM. Moreover, the Ratio was found to be 1.8 in the data set on Plasmodium falciparum [2], 7.1 in the data set with L6 [3], 2.5 with Plasmodium falciparum [7] and 1800 in [9]. Moreover, the logD in [6] was 3.5; in [8], 4.44.

Turning to `c1cnc2c(c1)nc(NCCCN1CCN(CCCNc3nc4cccnc4n4cccc34)CC1)c1cccn12`, the figures for the logD in [6] and in data set [8] were 2.22 and 5.05, respectively. Further, the Ratio in data set [9] was 100. The same molecule displayed an IC50 in the data set with Plasmodium falciparum [10] of 1090 nM.

With `CCN(CC)CCCC(C)Nc1nc2cc(OC)ccc2n2cccc12` (stereo not given), the IC50 is 1780 nM with Plasmodium falciparum [1], greater than 20000 nM with L6 [4], 830 nM with Plasmodium falciparum [5] and 2470 nM in the data set with Plasmodium falciparum [10]. The values for the Ratio in the data set on Plasmodium falciparum [2], with L6 [3] and in the data set on Plasmodium falciparum [7] were 2.1, greater than 11.2 and 3, respectively.

As to `CN(CCCNc1nc2ccccc2n2cccc12)CCCNc1nc2ccccc2n2cccc12`, the IC50 was 280 nM in the data set on Plasmodium falciparum [1], 6200 nM with L6 [4], 120 nM in the data set on Plasmodium falciparum [5] and 480 nM in the data set on Plasmodium falciparum [10]. Also, the Ratio with Plasmodium falciparum [2] worked out at 2.3; in the data set with L6 [3], 22.1; in the data set on Plasmodium falciparum [7], 4; in [9] it was 226000. Further, the logD in data set [6] was found to be 1.56; in data set [8], 4.12.
